Results of several laboratories.
Protocols differ between the studies behind these lines.
MPO: Myeloperoxidase (MPO, Homo sapiens, UniProt P05164)
CES2: Cocaine esterase (CES2, Homo sapiens, UniProt O00748)
CHRM5: Muscarinic acetylcholine receptor M5 (CHRM5, Homo sapiens, UniProt P08912)
UDP-N-acetylglucosamine--dolichyl-phosphate N-acetylglucosaminephosphotransferase: UDP-N-acetylglucosamine--dolichyl-phosphate N-acetylglucosaminephosphotransferase (Homo sapiens, UniProt Q9H3H5)

Compound | target | test | setting | IC50 [µM]
CC[N+](CC)(CC)Cc1ccccc1.CC[N+](CC)(CC)Cc1ccccc1.[Br][Co-2]([Br])([Br])[Br] | MPO | enzyme activity, inhibitor, absorbance | – | 8.53
O=C(c1ccc(F)c(F)c1Nc1ccc(I)cc1F)N1CC(O)([C@@H]2CCCCN2)C1 | CES2 | enzyme activity, inhibitor, fluorescence | with preincubation | > 100
O=C(CCNC(=O)CNC(=O)CC(c1ccccc1)(c1ccccc1)c1ccccc1)NCC1CCN(Cc2ccc(F)cc2)CC1 | CHRM5 | ligand displacement, radioligand | cell membranes | 35.2
O=C(O[C@@H]1[C@@H](O)[C@H](Oc2cc(O)c3c(c2)O[C@H](c2ccccc2)CC3=O)O[C@@H]2COC(=O)c3cc(O)c(O)c(O)c3-c3c(cc(O)c(O)c3O)C(=O)O[C@@H]12)c1cc(O)c(O)c(O)c1 | Protein disulfide-isomerase A6 (PDIA6, Homo sapiens, UniProt Q15084) | enzyme activity, inhibitor, fluorescence | – | 1.5
Cn1cc(C2=C(c3cn(CCCSC(=N)N)c4ccccc34)C(=O)NC2=O)c2ccccc21 | Serine/threonine-protein kinase 10 (STK10, Homo sapiens, UniProt O94804) | enzyme activity, inhibitor | – | 0.118
CCc1cc2c(cc1N1CCC(N3CCOCC3)CC1)C(C)(C)c1[nH]c3cc(C#N)ccc3c1C2=O | CES2 | enzyme activity, inhibitor, fluorescence | with preincubation | > 100
O=C(CCNC(=O)CNC(=O)CC(c1ccccc1)(c1ccccc1)c1ccccc1)NC[C@@H]1CCCN(Cc2cccnc2F)C1 | CHRM5 | ligand displacement, radioligand | cell membranes | > 30
NCC(=O)O | ltaA (Aeromonas jandaei, UniProt O07051) | enzyme activity, inhibitor | – | 990
CO[C@H]1[C@H](O[C@H]([C@H]2O[C@@H](n3ccc(=O)[nH]c3=O)[C@H](O)[C@@H]2O)[C@H](NCCCNC(=O)[C@@H](NC(=O)[C@@H](NC(=O)N[C@H](C(=O)O)C(C)C)[C@@H]2CCN=C(N)N2)[C@@H](O)C(C)C)C(=O)O)O[C@H](CN)[C@H]1O | UDP-N-acetylglucosamine--dolichyl-phosphate N-acetylglucosaminephosphotransferase | enzyme activity, inhibitor | – | > 50
COc1cc2c(cc1OC)C(=O)/C(=C/c1ccc(C)cc1F)C2 | CES2 | enzyme activity, inhibitor, fluorescence | with preincubation | > 100
Cc1nn(-c2nc3ccccc3[nH]2)c(O)c1C(c1ccccn1)c1c(C)nn(-c2nc3ccccc3[nH]2)c1O | Cyclic GMP-AMP synthase (CGAS, Homo sapiens, UniProt Q8N884) | enzyme activity, inhibitor | – | > 40
CC(C)OCCn1c(=S)[nH]c(=O)c2[nH]ccc21 | MPO | enzyme activity, inhibitor, fluorescence | – | 0.038
COc1cc2c(cc1OC)C(=O)/C(=C/c1cc3ccccc3c3ccccc13)C2 | CES2 | enzyme activity, inhibitor, fluorescence | with preincubation | 2.98
CO[C@H]1[C@H](O[C@H]([C@H]2O[C@@H](n3ccc(=O)[nH]c3=O)[C@H](O)[C@@H]2O)[C@H](NCCCNC(=O)[C@@H](NC(=O)[C@@H](NC(=O)N[C@H](C(=O)O)C(C)C)[C@@H]2CCN=C(N)N2)[C@@H](OC(=O)CCCCCCCCCCCCN(O)C(=N)N)C(C)C)C(=O)O)O[C@H](CN)[C@H]1O | UDP-N-acetylglucosamine--dolichyl-phosphate N-acetylglucosaminephosphotransferase | enzyme activity, inhibitor | – | 0.18
NC/C(=C\F)COc1cccc(Cn2c(=S)[nH]c(=O)c3[nH]cnc32)c1 | MPO | enzyme activity, inhibitor, fluorescence | – | 0.017
